{"source": "paper PMC5532717", "about": "(ACS Central Science, 2017)", "key": {"[1]": {"target": "T1, GANAB (Mus musculus, UniProt Q8BHN3)", "T1 sequence (Q8BHN3 33-944)": "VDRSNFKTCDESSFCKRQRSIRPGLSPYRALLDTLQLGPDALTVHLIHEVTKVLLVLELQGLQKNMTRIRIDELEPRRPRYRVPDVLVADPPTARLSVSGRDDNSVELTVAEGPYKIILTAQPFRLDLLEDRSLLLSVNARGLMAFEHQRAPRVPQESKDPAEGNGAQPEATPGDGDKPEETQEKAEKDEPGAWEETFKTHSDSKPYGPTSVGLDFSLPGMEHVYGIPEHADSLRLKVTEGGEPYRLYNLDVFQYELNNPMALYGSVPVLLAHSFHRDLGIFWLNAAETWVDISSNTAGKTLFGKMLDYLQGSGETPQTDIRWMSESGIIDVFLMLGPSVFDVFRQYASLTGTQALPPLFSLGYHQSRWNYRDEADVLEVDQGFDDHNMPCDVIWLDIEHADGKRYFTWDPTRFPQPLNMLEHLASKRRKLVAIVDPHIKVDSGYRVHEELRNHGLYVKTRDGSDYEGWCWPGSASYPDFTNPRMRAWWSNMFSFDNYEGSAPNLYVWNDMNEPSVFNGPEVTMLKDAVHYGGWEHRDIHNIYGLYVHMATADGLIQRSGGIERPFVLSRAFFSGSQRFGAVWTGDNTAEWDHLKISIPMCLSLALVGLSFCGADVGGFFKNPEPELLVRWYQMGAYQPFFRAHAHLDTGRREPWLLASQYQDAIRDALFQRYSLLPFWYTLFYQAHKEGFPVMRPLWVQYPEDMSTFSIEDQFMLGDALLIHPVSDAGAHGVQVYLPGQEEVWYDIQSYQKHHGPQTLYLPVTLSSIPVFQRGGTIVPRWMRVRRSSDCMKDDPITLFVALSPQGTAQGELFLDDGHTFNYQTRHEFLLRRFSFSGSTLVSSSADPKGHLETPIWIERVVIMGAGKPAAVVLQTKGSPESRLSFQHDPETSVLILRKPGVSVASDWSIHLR", "T1 sequence (O08795 15-521 partner)": "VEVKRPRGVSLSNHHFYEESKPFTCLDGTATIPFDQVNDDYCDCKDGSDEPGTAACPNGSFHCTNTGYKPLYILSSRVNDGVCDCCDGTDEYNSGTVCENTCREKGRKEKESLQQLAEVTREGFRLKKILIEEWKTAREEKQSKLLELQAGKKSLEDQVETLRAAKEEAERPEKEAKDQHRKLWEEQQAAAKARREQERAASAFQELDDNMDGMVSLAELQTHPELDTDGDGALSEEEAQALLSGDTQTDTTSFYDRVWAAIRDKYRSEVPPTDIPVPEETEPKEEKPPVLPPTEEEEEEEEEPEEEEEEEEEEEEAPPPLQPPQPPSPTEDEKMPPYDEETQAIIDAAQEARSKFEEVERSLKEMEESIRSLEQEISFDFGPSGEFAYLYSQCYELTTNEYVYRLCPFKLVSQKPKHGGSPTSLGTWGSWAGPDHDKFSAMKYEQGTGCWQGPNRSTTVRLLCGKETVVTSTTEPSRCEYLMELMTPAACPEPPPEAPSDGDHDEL", "assay": "Competitive ABPP against probe 13 in mouse gastrointestinal lysate", "assay_type": "biochemical", "details": "mouse intestine lysate, 1 h at 37 °C", "in_short": "(§1)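 Mixed mouse duodenum, jejunum and ileum homogenates were made in 25 mM potassium phosphate pH 6.5 with protease inhibitors (40 μg protein). Held 5 min on ice in McIlvaine buffer pH 4 or 7. Incubated 1 h at 37 °C with test compound (final 150 to 0.005 μM, plus 0), then probe 13 for 30 min at 37 °C. Boiled in Laemmli buffer, 10% SDS–PAGE, Cy5 fluorescence scan.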"}, "[2]": {"target": "T2, lactase-phlorizin hydrolase (LPH) (Mus musculus, UniProt F8VPT3)", "T2 sequence (F8VPT3 869-1931 limits assumed)": "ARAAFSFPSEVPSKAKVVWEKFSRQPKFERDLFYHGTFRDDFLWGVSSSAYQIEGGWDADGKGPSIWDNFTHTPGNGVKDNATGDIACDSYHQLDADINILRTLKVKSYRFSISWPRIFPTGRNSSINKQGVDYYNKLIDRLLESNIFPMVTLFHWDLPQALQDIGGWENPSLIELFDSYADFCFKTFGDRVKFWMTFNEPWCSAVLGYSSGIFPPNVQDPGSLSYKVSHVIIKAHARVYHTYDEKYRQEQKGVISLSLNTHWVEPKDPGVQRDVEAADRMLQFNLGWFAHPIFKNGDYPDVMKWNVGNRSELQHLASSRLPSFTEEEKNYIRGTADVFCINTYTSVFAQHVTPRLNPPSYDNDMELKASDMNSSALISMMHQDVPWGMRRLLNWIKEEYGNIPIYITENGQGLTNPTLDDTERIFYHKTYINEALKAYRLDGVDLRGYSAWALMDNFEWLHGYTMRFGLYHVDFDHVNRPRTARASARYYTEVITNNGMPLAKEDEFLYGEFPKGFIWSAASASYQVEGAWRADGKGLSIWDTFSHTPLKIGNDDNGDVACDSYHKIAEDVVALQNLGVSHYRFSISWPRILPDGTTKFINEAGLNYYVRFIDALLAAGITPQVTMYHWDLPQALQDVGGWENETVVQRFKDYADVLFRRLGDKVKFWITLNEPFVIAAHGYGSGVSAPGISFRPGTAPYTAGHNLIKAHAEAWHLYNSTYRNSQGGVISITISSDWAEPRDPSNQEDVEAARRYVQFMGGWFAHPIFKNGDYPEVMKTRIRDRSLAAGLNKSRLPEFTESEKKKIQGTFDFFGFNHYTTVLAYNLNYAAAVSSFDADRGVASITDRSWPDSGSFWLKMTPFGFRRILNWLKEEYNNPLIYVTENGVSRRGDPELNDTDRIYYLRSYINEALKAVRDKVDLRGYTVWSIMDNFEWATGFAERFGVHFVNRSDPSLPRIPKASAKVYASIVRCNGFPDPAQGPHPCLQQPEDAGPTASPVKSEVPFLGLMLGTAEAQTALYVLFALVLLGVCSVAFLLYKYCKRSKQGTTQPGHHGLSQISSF", "assay": "Competitive ABPP against probe 13 in mouse gastrointestinal lysate", "assay_type": "biochemical", "details": "mouse intestine lysate, 1 h at 37 °C", "in_short": "as §1"}}}
{"molecule": "O=S1(=O)O[C@@H]2[C@H](O)[C@@H](O)[C@H](O)[C@@H](CO)[C@@H]2O1", "note": "[Compound 5, 1,6-epi-cyclophellitol cyclosulfate]", "values": [{"measurement": "inhibition of probe 13 labeling of GANAB", "setting": "[1]", "result": "inhibited"}, {"measurement": "competition of off-target probe 13 labeling of LPH", "setting": "[2]", "result": "not outcompeted"}]}
